# Measured values from article PMC11406440 (Food and chemical toxicology : an international journal …, 2024).
# Columns and labels:
# [1] = PFHxS concentration in serum and urine after dermal exposure; type: in vivo, B6C3F1 mice; conditions: 28 days; for Urine PFHxS concentration: 5 pooled samples; for PFHxS serum concentration: 24 h after last exposure
# Procedure, shortened: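 Mice received 25 μl/ear of acetone or 1.25, 2.5, 5% w/v test compound on both ears daily for 28 days. About 24 h after the last exposure, serum was taken by cardiac puncture (5 mice/group) and urine was pooled per group. Analysis was solid-phase extraction with LC/MS/MS (BEH C18, EPA method 537), linear isomer only. Serum was compared with vehicle by one-way ANOVA.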
# B6C3F1 mice [2] = test: Organ and body weights after 28-day dermal exposure; type: in vivo; conditions: 28 days
# Procedure, shortened: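 Female B6C3F1 mice (5/group) were treated topically on both ears (25 μl/ear) with acetone or 1.25, 2.5, 5% w/v test compound once daily for 28 days. They were weighed at necropsy about 24 h after the last dose. Liver, spleen, kidneys and thymus were cleaned of connective tissue and weighed. Organ weights were reported relative to body weight and uncorrected; dose trend was tested.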
# B6C3F1 mice [3] = test: Serum chemistries after 28-day dermal exposure; type: in vivo; conditions: 28 days
# Procedure, shortened: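 After 28 daily ear applications (25 μl/ear; acetone or 1.25, 2.5, 5% w/v), blood was taken by cardiac puncture about 24 h post-dose. Serum was separated by centrifugation and frozen at −20 °C, then run on a Catalyst DX chemistry analyzer for ALKP, BUN, glucose, cholesterol and ALT. There were 4–5 mice/group, with one-way ANOVA and Dunnett's post-test versus vehicle.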
# ear pinna cells = test: Skin; type: in vivo, B6C3F1 mice; conditions: 28 days; for Skin CD4+ frequency / Skin CD4+ number / Skin CD8+ frequency / Skin CD8+ number / Skin CD11b + DCs frequency / Skin CD11b + DCs number / Skin CD11b- DCs frequency / Skin CD11b- DCs number / Skin CD45+ frequency / Skin CD45+ number / Skin Cellularity / Skin Eosinophils frequency / Skin Eosinophils number / Skin NK frequency / Skin NK number / Skin Neutrophils frequency / Skin Neutrophils number: mean ± SE
# Procedure, shortened: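 Female B6C3F1 mice (5/group) received 25 μl/ear of acetone vehicle or 1.25, 2.5 or 5% w/v test compound on the dorsal surface of each ear, once daily for 28 days. They were euthanized about 24 h later. Single-cell suspensions were made from both auricular dLNs, half a spleen or one ear pinna. Cells were Fc-blocked (anti-CD16/32), stained with surface antibody cocktails and acquired on an LSR II, with FMO gating controls.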
# spleen = test: Spleen gene expression; type: in vivo, B6C3F1 mice; conditions: PFHxS dermal, 28 days
# Procedure, shortened: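 Spleens came from female B6C3F1 mice given acetone vehicle or test compound (1.25–5% w/v, 25 μl/ear, both ears) daily for 28 days and necropsied about 24 h after the last dose. Gene expression was measured by qPCR and expressed as mean fold change relative to vehicle, with 5 mice/group. Significance used one-way ANOVA with Dunnett's or Kruskal-Wallis with Dunn's post-test.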
# IgM response to SRBC = test: Spleen IgM response to SRBC; type: in vivo, B6C3F1 mice; conditions: 10 days
# Procedure, shortened: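 B6C3F1 mice, 5/group, dosed topically on dorsal surface of each ear (25 μl/ear) with acetone vehicle or test compound at 0.625, 1.25, 2.5% w/v once daily for 10 consecutive days. SRBC 7.5 × 10^7 i.v. given 4 days before CO2 euthanasia. Spleen cells plated at 1:30 and 1:120 in agar/DEAE-dextran with SRBC and guinea pig complement, 3 h at 37 °C. Plaques counted per 10^6 cells and per spleen. Mean ± SE.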
# mice = conditions: 7 days of 10 mg/kg oral exposure; ref Das et al., 2017; cited from earlier work
# Deer mice = conditions: oral gavage for 28-days, 7 and 14 mg/kg/d; ref Narizzano et al., 2023; cited from earlier work
compound,measurement,setting,value
"O=S(=O)(O)C(F)(F)C(F)(F)C(F)(F)C(F)(F)C(F)(F)C(F)(F)F [PFHxS, Perfluorohexane sulfonic acid]",Urine PFHxS concentration,[1]; 1.25% PFHxS dermal,43 µg/mL
same,PFHxS serum concentration,[1]; 1.25% PFHxS dermal,440 µg/mL
same,Urine PFHxS concentration,[1]; 2.5% PFHxS dermal,120 µg/mL
same,PFHxS serum concentration,[1]; 2.5% PFHxS dermal,608 µg/mL
same,Urine PFHxS concentration,[1]; 5% PFHxS dermal,130 µg/mL
same,PFHxS serum concentration,[1]; 5% PFHxS dermal,656 µg/mL
same,Liver weight (% of body weight) increase vs. vehicle-treated mice,B6C3F1 mice [2]; 1.25% PFHxS dermal,162%
same,Spleen weight (% of body) decrease,B6C3F1 mice [2]; 1.25% PFHxS dermal,25%
same,Mass of kidneys not corrected for body weight,"B6C3F1 mice [2]; 1.25, 2.5, 5% PFHxS dermal",significant decreases
same,Mass of liver not corrected for body weight,"B6C3F1 mice [2]; 1.25, 2.5, 5% PFHxS dermal",significant increases
same,Mass of spleen not corrected for body weight,"B6C3F1 mice [2]; 1.25, 2.5, 5% PFHxS dermal",significant decreases
same,Mass of thymus not corrected for body weight,"B6C3F1 mice [2]; 1.25, 2.5, 5% PFHxS dermal",significant decreases
same,Kidney weight (as % of body weight),B6C3F1 mice [2]; 1.25-5% PFHxS dermal,No change
same,Liver weight (% of body weight) increase vs. vehicle-treated mice,B6C3F1 mice [2]; 2.5% PFHxS dermal,172%
same,Spleen weight (% of body) decrease,B6C3F1 mice [2]; 2.5% PFHxS dermal,37%
same,Thymus weight (% of body) decrease,B6C3F1 mice [2]; 2.5% PFHxS dermal,44%
same,Body weight decrease,B6C3F1 mice [2]; 5% PFHxS dermal,14%
same,Liver weight (% of body weight) increase vs. vehicle-treated mice,B6C3F1 mice [2]; 5% PFHxS dermal,205%
same,Spleen weight (% of body) decrease,B6C3F1 mice [2]; 5% PFHxS dermal,38%
same,Thymus weight (% of body) decrease,B6C3F1 mice [2]; 5% PFHxS dermal,47%
same,Serum ALT fold increase,B6C3F1 mice [3]; 1.25% PFHxS dermal,3.66 fold
same,Serum ALKP fold increase,B6C3F1 mice [3]; 2.5% PFHxS dermal,2.11 fold
same,Serum ALT fold increase,B6C3F1 mice [3]; 2.5% PFHxS dermal,2.9 fold
same,Serum BUN change,B6C3F1 mice [3]; 2.5 and 5% PFHxS dermal,decreased
same,Serum cholesterol change,B6C3F1 mice [3]; 2.5 and 5% PFHxS dermal,decreased
same,Serum ALKP fold increase,B6C3F1 mice [3]; 5% PFHxS dermal,2.61 fold
same,Serum ALKP increase,B6C3F1 mice [3]; 5% PFHxS dermal,161%
same,Serum ALT fold increase,B6C3F1 mice [3]; 5% PFHxS dermal,4.6 fold
same,Serum ALT increase,B6C3F1 mice [3]; 5% PFHxS dermal,360%
same,Serum cholesterol decrease,B6C3F1 mice [3]; 5% PFHxS dermal,43%
same,Serum glucose decrease,B6C3F1 mice [3]; 5% PFHxS dermal,58%
same,Serum urea nitrogen (BUN) decrease,B6C3F1 mice [3]; 5% PFHxS dermal,34%
same,Serum glucose change,"B6C3F1 mice [3]; all three PFHxS concentrations (1.25, 2.5, 5%)",decreased
same,Skin CD4+ frequency,ear pinna cells; 1.25% PFHxS,2.64 ± 0.25%
same,Skin CD4+ number,ear pinna cells; 1.25% PFHxS,2.31 ± 0.36 x 10^3
same,Skin CD8+ frequency,ear pinna cells; 1.25% PFHxS,0.36 ± 0.05%
same,Skin CD8+ number,ear pinna cells; 1.25% PFHxS,3.21 ± 0.60 x 10^2
same,Skin CD11b + DCs frequency,ear pinna cells; 1.25% PFHxS,0.64 ± 0.03%
same,Skin CD11b + DCs number,ear pinna cells; 1.25% PFHxS,5.17 ± 0.30 x 10^2
same,Skin CD11b- DCs frequency,ear pinna cells; 1.25% PFHxS,1.43 ± 0.18 %
same,Skin CD11b- DCs number,ear pinna cells; 1.25% PFHxS,12.30 ± 1.74 x 10^2
same,Skin CD45+ frequency,ear pinna cells; 1.25% PFHxS,8.29 ± 0.74%
same,Skin CD45+ number,ear pinna cells; 1.25% PFHxS,8.39 ± 0.66 x 10^4
same,Skin Cellularity,ear pinna cells; 1.25% PFHxS,9.56 ± 0.21 x 10^5
same,Skin Eosinophils frequency,ear pinna cells; 1.25% PFHxS,1.21 ± 0.20 %
same,Skin Eosinophils number,ear pinna cells; 1.25% PFHxS,1.00 ± 0.24 x 10^3
same,Skin NK frequency,ear pinna cells; 1.25% PFHxS,0.97 ± 0.11%
same,Skin NK number,ear pinna cells; 1.25% PFHxS,8.53 ± 1.49 x 10^2
same,Skin Neutrophils frequency,ear pinna cells; 1.25% PFHxS,0.23 ± 0.03%
same,Skin Neutrophils number,ear pinna cells; 1.25% PFHxS,1.79 ± 0.31 x 10^2
same,Skin CD4+ frequency,ear pinna cells; 2.5% PFHxS,3.34 ± 0.18 %
same,Skin CD4+ number,ear pinna cells; 2.5% PFHxS,2.10 ± 0.25 x 10^3
same,Skin CD8+ frequency,ear pinna cells; 2.5% PFHxS,0.41 ± 0.07 %
same,Skin CD8+ number,ear pinna cells; 2.5% PFHxS,2.52 ± 0.48 x 10^2
same,Skin CD11b + DCs frequency,ear pinna cells; 2.5% PFHxS,0.73 ± 0.08%
same,Skin CD11b + DCs number,ear pinna cells; 2.5% PFHxS,4.45 ± 0.48 x 10^2
same,Skin CD11b- DCs frequency,ear pinna cells; 2.5% PFHxS,1.23 ± 0.12 %
same,Skin CD11b- DCs number,ear pinna cells; 2.5% PFHxS,7.66 ± 1.11 x 10^2
same,Skin CD45+ frequency,ear pinna cells; 2.5% PFHxS,8.20 ± 0.74%
same,Skin CD45+ number,ear pinna cells; 2.5% PFHxS,6.35 ± 0.84 x 10^4
same,Skin Cellularity,ear pinna cells; 2.5% PFHxS,7.67 ± 0.62 x 10^5
same,Skin Eosinophils frequency,ear pinna cells; 2.5% PFHxS,1.75 ± 0.12%
same,Skin Eosinophils number,ear pinna cells; 2.5% PFHxS,1.10 ± 0.15 x 10^3
same,Skin NK frequency,ear pinna cells; 2.5% PFHxS,0.78 ± 0.07 %
same,Skin NK number,ear pinna cells; 2.5% PFHxS,4.86 ± 0.61 x 10^2
same,Skin Neutrophils frequency,ear pinna cells; 2.5% PFHxS,0.30 ± 0.05%
same,Skin Neutrophils number,ear pinna cells; 2.5% PFHxS,1.84 ± 0.33 x 10^2
same,Skin macrophage number,ear pinna cells; 5% PFHxS,increase
same,Skin CD4+ frequency,ear pinna cells; 5% PFHxS,4.51 ± 0.21 %
same,Skin CD4+ number,ear pinna cells; 5% PFHxS,5.82 ± 0.41 x 10^3
same,Skin CD8+ frequency,ear pinna cells; 5% PFHxS,0.73 ± 0.09 %
same,Skin CD8+ number,ear pinna cells; 5% PFHxS,9.37 ± 1.32 x 10^2
same,Skin CD11b + DCs frequency,ear pinna cells; 5% PFHxS,1.18 ± 0.05 %
same,Skin CD11b + DCs number,ear pinna cells; 5% PFHxS,15.10 ± 0.45 x 10^2
same,Skin CD11b- DCs frequency,ear pinna cells; 5% PFHxS,1.25 ± 0.08 %
same,Skin CD11b- DCs number,ear pinna cells; 5% PFHxS,16.10 ± 1.39 x 10^2
same,Skin CD45+ frequency,ear pinna cells; 5% PFHxS,13.48 ± 0.52 %
same,Skin Cellularity,ear pinna cells; 5% PFHxS,9.56 ± 0.31 x 10^5
same,Skin Eosinophils frequency,ear pinna cells; 5% PFHxS,2.68 ± 0.31%
same,Skin Eosinophils number,ear pinna cells; 5% PFHxS,3.49 ± 0.52 x 10^3
same,Skin NK frequency,ear pinna cells; 5% PFHxS,0.68 ± 0.04 %
same,Skin NK number,ear pinna cells; 5% PFHxS,8.76 ± 0.68 x 10^2
same,Skin Neutrophils frequency,ear pinna cells; 5% PFHxS,1.14 ± 0.37 %
same,Skin Neutrophils number,ear pinna cells; 5% PFHxS,14.10 ± 4.21 x 10^2
same,Spleen Abcg1 gene expression,spleen,increased
same,Spleen Chac1 gene expression,spleen,increased
same,Spleen Crim1 gene expression,spleen,increased
same,Spleen Ctse gene expression,spleen,decrease
same,Spleen Fbxo38 gene expression,spleen,increased
same,Spleen Id1 gene expression,spleen,increased
same,Spleen Il-10 gene expression,spleen,increased
same,Spleen Tlr5 gene expression,spleen,increased
same,Spleen Tlr6 gene expression,spleen,increased
same,Spleen Tlr7 gene expression,spleen,increased
same,Spleen Tlr8 gene expression,spleen,increased
same,Decrease in specific IgM activity against SRBC (PFC/10^6 cells) vs vehicle,IgM response to SRBC; 1.25% PFHxS dermal,50.7%
same,Decrease in total IgM activity against SRBC (PFC/spleen) vs vehicle,IgM response to SRBC; 1.25% PFHxS dermal,57.9%
same,Decrease in specific IgM activity against SRBC (PFC/10^6 cells) vs vehicle,IgM response to SRBC; 2.5% PFHxS dermal,49.9%
same,Decrease in total IgM activity against SRBC (PFC/spleen) vs vehicle,IgM response to SRBC; 2.5% PFHxS dermal,60.3%
same,Increase in liver weight,mice,~ 60%
same,PFC formation,Deer mice,reduction
